Source: ChEMBL document CHEMBL2177027, “Exploring the directionality of 5-substitutions in a new series of 5-alkylaminopyrazolo[4,3-e]1,2,4-triazolo[1,5-c]pyrimidine as a strategy to design novel human a(3) adenosine receptor antagonists” (J Med Chem, 2012)
pKi: −log10 of the molar value.

Key:
[1] = biological target: T1, Adenosine receptor A3 (Homo sapiens, UniProt P0DMS8); experiment: Displacement of [3H]NECA from human adenosine A3 receptor expressed in CHO cell membrane; type: cell membranes
T1 sequence (P0DMS8 whole entry): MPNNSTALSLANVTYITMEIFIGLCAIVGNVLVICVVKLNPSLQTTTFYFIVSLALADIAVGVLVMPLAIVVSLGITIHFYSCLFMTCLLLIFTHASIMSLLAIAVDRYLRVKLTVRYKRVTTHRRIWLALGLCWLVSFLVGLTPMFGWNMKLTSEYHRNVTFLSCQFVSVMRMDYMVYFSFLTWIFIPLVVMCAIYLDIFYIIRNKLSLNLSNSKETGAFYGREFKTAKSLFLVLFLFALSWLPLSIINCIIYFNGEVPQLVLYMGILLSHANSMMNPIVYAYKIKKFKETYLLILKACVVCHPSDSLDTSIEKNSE
Outline: (§1)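 CHO cells stably transfected with the human receptor subtype. Membranes were prepared by a 1000g spin to clear fragments and nuclei, then pelleted from the supernatant at 100 000g. Pellet was resuspended in the respective binding buffer, frozen in liquid nitrogen and stored until radioligand competition binding.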

[2] = Selectivity ratio of Ki for human adenosine A1 receptor expressed in CHO cell membrane to Ki for human adenosine A2A receptor expressed in CHO cell membrane; type: cell-based
[3] = biological target: Adenosine receptors; A1 & A3 (Homo sapiens) (UniProt P30542+P0DMS8); experiment: Selectivity ratio of Ki for human adenosine A1 receptor expressed in CHO cell membrane to Ki for human adenosine A3 receptor expressed in CHO cell membrane; type: cell-based
[4] = biological target: Adenosine receptor A2a (Homo sapiens, UniProt P29274); experiment: Displacement of [3H]NECA from human adenosine A2A receptor expressed in CHO cell membrane; type: cell membranes; outline: as §1
Chain of Adenosine receptor A2a (P29274 whole entry): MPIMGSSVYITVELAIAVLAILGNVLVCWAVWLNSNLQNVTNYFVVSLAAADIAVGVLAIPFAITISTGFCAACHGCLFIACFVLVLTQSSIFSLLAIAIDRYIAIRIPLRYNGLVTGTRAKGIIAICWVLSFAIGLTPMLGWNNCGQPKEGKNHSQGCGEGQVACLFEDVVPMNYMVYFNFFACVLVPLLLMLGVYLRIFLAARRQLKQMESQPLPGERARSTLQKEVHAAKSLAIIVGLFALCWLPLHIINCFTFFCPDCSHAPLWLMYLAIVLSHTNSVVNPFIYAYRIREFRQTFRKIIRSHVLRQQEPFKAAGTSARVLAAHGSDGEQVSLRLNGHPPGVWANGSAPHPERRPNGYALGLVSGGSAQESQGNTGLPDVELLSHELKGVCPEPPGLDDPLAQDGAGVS

[5] = biological target: T2, Adenosine receptor A2b (Homo sapiens, UniProt P29275); experiment: Antagonist activity at human adenosine A2B receptor expressed in CHO cells assessed as NECA-induced adenylate cyclase activity; type: functional, cell-based
T2 sequence (P29275 whole entry): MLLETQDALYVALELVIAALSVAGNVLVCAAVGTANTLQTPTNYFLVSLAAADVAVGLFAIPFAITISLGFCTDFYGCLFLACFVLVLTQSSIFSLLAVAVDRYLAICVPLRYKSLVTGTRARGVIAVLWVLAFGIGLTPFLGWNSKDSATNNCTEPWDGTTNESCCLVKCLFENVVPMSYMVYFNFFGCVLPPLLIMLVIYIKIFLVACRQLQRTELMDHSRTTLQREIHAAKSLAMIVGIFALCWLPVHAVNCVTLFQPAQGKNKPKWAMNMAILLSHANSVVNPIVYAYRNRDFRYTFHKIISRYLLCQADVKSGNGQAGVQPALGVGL
Outline: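 Membranes from stably transfected CHO cells made with a single high-speed spin of the homogenate. Incubated 20 min with about 150 000 cpm [α-³²P]ATP in mixture lacking EDTA and NaCl. IC50 taken from concentration-dependent inhibition of NECA-stimulated adenylyl cyclase using Hill equation.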

[6] = Selectivity ratio of Ki for human adenosine A2A receptor expressed in CHO cell membrane to Ki for human adenosine A3 receptor expressed in CHO cell membrane; type: cell-based
[7] = biological target: T3, Adenosine receptor A1 (Homo sapiens, UniProt P30542); experiment: Displacement of [3H]CCPA from human adenosine A1 receptor expressed in CHO cell membrane; type: cell membranes; outline: as §1
T3 sequence (P30542 whole entry): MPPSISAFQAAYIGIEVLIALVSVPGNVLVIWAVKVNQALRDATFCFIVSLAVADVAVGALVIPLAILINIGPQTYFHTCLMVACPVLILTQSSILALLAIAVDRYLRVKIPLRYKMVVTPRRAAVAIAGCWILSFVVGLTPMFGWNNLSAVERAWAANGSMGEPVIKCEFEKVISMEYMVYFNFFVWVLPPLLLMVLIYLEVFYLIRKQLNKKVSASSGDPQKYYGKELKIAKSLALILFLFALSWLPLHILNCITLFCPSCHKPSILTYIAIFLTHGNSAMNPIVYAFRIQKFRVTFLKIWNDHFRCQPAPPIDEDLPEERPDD

| SMILES | pKi [1] | Ratio Ki [2] | Ratio Ki [3] | pKi [4] | pKi [5] | Ratio Ki [6] | pKi [7] |
| --- | --- | --- | --- | --- | --- | --- | --- |
| Cn1cc2c(nc(NC3C4CC5CC(C4)CC3C5)n3nc(-c4ccco4)nc23)n1 (centres undefined) | 7.73 | 0.88 | 39.9 | 6.07 | < 5.00 | 45.1 | 6.12 |
| Cn1cc2c(nc(NCCCO)n3nc(-c4ccco4)nc23)n1 | 6.62 | 1.37 | 0.88 | 6.81 | 5.03 | 0.64 | 6.67 |
| CN(C)c1nc2nn(C)cc2c2nc(-c3ccco3)nn12 | 6.40 | 4.62 | 12.1 | 5.99 | < 5.00 | 2.61 | 5.32 |
| CONc1nc2nn(C)cc2c2nc(-c3ccco3)nn12 | 6.39 | 14.9 | 6.81 | 6.73 | 5.07 | 0.46 | 5.56 |
| CCNc1nc2nn(C)cc2c2nc(-c3ccco3)nn12 | 7.35 | 2.9 | 13.6 | 6.68 | 5.67 | 4.68 | 6.22 |
| CCOc1nc2nn(C)cc2c2nc(-c3ccco3)nn12 | 6.74 | 1.27 | 42.6 | 5.21 | < 5.00 | 33.6 | 5.11 |
| CN(c1nc2nn(C)cc2c2nc(-c3ccco3)nn12)C1CCCCC1 | 7.49 | 0.37 | 31.2 | 5.56 | < 5.00 | 83.5 | 5.99 |
| CCCCCCC(C)Nc1nc2nn(C)cc2c2nc(-c3ccco3)nn12 (centres undefined) | 7.62 | 0.38 | 11.1 | 6.15 | < 5.00 | 29.4 | 6.58 |
| COc1ccc(CNc2nc3nn(C)cc3c3nc(-c4ccco4)nn23)cc1 | 8.16 | 2.5 | 63.9 | 6.75 | 5.01 | 25.6 | 6.35 |
| Cn1cc2c(nc(NCC3CCCCC3)n3nc(-c4ccco4)nc23)n1 | 7.33 | 0.98 | 17 | 6.09 | 5.02 | 17.2 | 6.10 |
| Cn1cc2c(nc(NC3CC3)n3nc(-c4ccco4)nc23)n1 | 7.16 | 1.84 | 3 | 6.95 | 5.76 | 1.63 | 6.68 |
| Cn1cc2c(nc(N3CCCC3)n3nc(-c4ccco4)nc23)n1 | 7.45 | 2.48 | 9.24 | 6.88 | < 5.00 | 3.72 | 6.48 |
| Cn1cc2c(nc(NCCCCCO)n3nc(-c4ccco4)nc23)n1 | 6.87 | 4.23 | 3.86 | 6.91 | < 5.00 | 0.91 | 6.28 |
| C[C@@H](Nc1nc2nn(C)cc2c2nc(-c3ccco3)nn12)c1ccccc1 | 8.43 | 24.7 | 255 | 7.42 | 4.91 | 10.3 | 6.02 |
| CN(Cc1ccccc1)c1nc2nn(C)cc2c2nc(-c3ccco3)nn12 | 7.74 | 0.52 | 31.4 | 5.97 | < 5.00 | 60 | 6.25 |
| Cn1cc2c(nc(NC3CCC3)n3nc(-c4ccco4)nc23)n1 | 7.75 | 2.01 | 9.6 | 7.08 | 5.95 | 4.77 | 6.77 |

| SMILES | pKi [1] | Ratio Ki [2] | Ratio Ki [3] | pKi [4] | pKi [5] | Ratio Ki [6] | pKi [7] |
| --- | --- | --- | --- | --- | --- | --- | --- |
| Cn1cc2c(nc(N(Cc3ccccc3)Cc3ccccc3)n3nc(-c4ccco4)nc23)n1 | 6.39 | 0.62 | 1.76 | 5.94 | < 5.00 | 2.85 | 6.15 |
| CCCCCN(CCCCC)c1nc2nn(C)cc2c2nc(-c3ccco3)nn12 | 6.08 | 0.44 | 4.04 | 5.13 | < 5.00 | 9.09 | 5.48 |
| Cn1cc2c(nc(NCCc3ccccc3)n3nc(-c4ccco4)nc23)n1 | 7.28 | 15.9 | 13.9 | 7.34 | 5.55 | 0.87 | 6.13 |
| CC(CCc1ccccc1)Nc1nc2nn(C)cc2c2nc(-c3ccco3)nn12 (centres undefined) | 7.42 | 0.9 | 3.52 | 6.83 | 5.28 | 3.89 | 6.88 |
| Cn1cc2c(nc(NCCOc3ccccc3)n3nc(-c4ccco4)nc23)n1 | 7.41 | 5.34 | 16.7 | 6.92 | 5.12 | 3.13 | 6.19 |
| Cn1cc2c(nc(NC(C)(C)CC(C)(C)C)n3nc(-c4ccco4)nc23)n1 | 6.89 | 0.3 | 7.55 | 5.49 | < 5.00 | 24.8 | 6.01 |
| Cn1cc2c(nc(NC(CO)CO)n3nc(-c4ccco4)nc23)n1 | 6.27 | 1.07 | 1.19 | 6.22 | < 5.00 | 1.11 | 6.19 |
| CC[C@@H](C)Nc1nc2nn(C)cc2c2nc(-c3ccco3)nn12 | 8.23 | 0.61 | 27.8 | 6.57 | 5.32 | 45.9 | 6.78 |
| Cn1cc2c(nc(NCc3ccccc3)n3nc(-c4ccco4)nc23)n1 | 8.60 | 5.79 | 212 | 7.04 | 5.48 | 36.5 | 6.28 |
| CCCCC(CC)CNc1nc2nn(C)cc2c2nc(-c3ccco3)nn12 (centres undefined) | 8.42 | 1.18 | 158 | 6.29 | < 5.00 | 134 | 6.22 |
| CC[C@H](C)Nc1nc2nn(C)cc2c2nc(-c3ccco3)nn12 | 7.96 | 0.53 | 11.7 | 6.61 | 5.59 | 22.2 | 6.89 |
| CN1CCN(c2nc3nn(C)cc3c3nc(-c4ccco4)nn23)CC1 | 5.88 | 1.98 | 11.4 | 5.11 | < 5.00 | 5.78 | 4.82 |
| Cn1cc2c(nc(NCCCCO)n3nc(-c4ccco4)nc23)n1 | 6.60 | 4.14 | 4.13 | 6.60 | < 5.00 | 1 | 5.98 |
| CCC(CO)Nc1nc2nn(C)cc2c2nc(-c3ccco3)nn12 (centres undefined) | 7.20 | 1.06 | 3.48 | 6.68 | < 5.00 | 3.29 | 6.66 |
| CC(O)CNc1nc2nn(C)cc2c2nc(-c3ccco3)nn12 (centres undefined) | 6.45 | 2.76 | 1.05 | 6.87 | < 5.52 | 0.38 | 6.43 |
| Cn1cc2c(nc(NCCCCCCO)n3nc(-c4ccco4)nc23)n1 | 6.81 | 4.43 | 3.1 | 6.96 | < 5.00 | 0.7 | 6.32 |
